The full list was thinned out, with hits kept by preference.
A1 apoptosis 2: compounds inhibiting A1, read as caspase activation; MEF A1-2A-BIM cells, caspase-Glo luminescence, 3 h; percent of clofoctol response, DMSO zero; caspase activation, % (no concentration beside the values); 24,000 tested, under 10 active; in the data active means caspase activation above about 5.9%
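Evaluation: Caspase-3/7 activity from luminescence increase | Assay system: A1-2A-BIM mouse embryonic fibroblasts | Quantity: 2500 MEF cells/well | Medium: RPMI-1640 plus 10% FBS | Detection: Caspase-Glo 3/7 luminescence, 1 h at room temperature | Dosing: 50 nL compound per well, pinned | Timing: Cells settled overnight, compound exposure 3 h at 37 °C, 5% CO2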
INS-1E rescue: rescue of cytokine-induced death in INS-1E beta cells | INS-1E cytokine-induced death, ATP luminescence, 48 h; normalised: neutral wells 0, positive control 100 | protection from cytokine-induced ATP loss, % at 10 µM | 0.1% of 20,000 active | AID 488910;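 active means mean replicate protection from cytokine-induced ATP loss at least 50% and at least 75% of replicates each reaching 50%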
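Assay system: INS-1E rat insulinoma cells. Amount: 8000 cells per well. Medium: phenol-red-free RPMI with 5% fetal bovine serum. Reagent: IL-1β, TNF-α and IFN-γ cytokine mix. Doses: one compound concentration, pin transfer. Schedule: 48 h co-treatment, 10 min post-lysis read. Detection: CellTiter-Glo luminescence measuring cellular ATP.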
T cruzi intra: intracellular Trypanosoma cruzi inhibition; intracellular Trypanosoma cruzi in host cells, plate reader; activity score (inhibition), % at 5.01 µM; 4.9% of 22,000 active; in the data active means activity score above about 55%;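 further: parasites and compound incubated about four days before reading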
Each line names hits and unclear results; the compound was inactive in the other large screens.

Cc1ccc(S(=O)(=O)Nc2ccc3c(c2)C(=O)N([C@H](C)CO)C[C@H](C)[C@@H](CN(C)C(=O)Nc2ccc(C(F)(F)F)cc2)OCCCC[C@@H](C)O3)cc1	T cruzi intra 74.8
C[C@H]1CN([C@@H](C)CO)C(=O)c2cccc(NC(=O)Nc3ccccc3)c2O[C@@H]1CN(C)C(=O)Nc1ccccc1	none (no result: A1 apoptosis 2)
C[C@H](CO)N1C[C@H](C)[C@H](CN(C)Cc2ccccc2)Oc2ncc(-c3cc4ccccc4o3)cc2C1=O	T cruzi intra 59 (no result: INS-1E rescue)
C[C@@H]1CCCCO[C@@H](CN(C)Cc2ccc(Cl)c(Cl)c2)[C@H](C)CN([C@@H](C)CO)C(=O)c2cc(NC(=O)Nc3ccccc3)ccc2O1	none (no result: INS-1E rescue, T cruzi intra)
C[C@@H]1CCCCO[C@H](CN(C)Cc2ccc3c(c2)OCO3)[C@@H](C)CN([C@H](C)CO)C(=O)c2cc(NC(=O)Nc3ccc(C(F)(F)F)cc3)ccc2O1	T cruzi intra 78.4
Cc1ccc(S(=O)(=O)N(C)C[C@H]2Oc3ccc(NS(=O)(=O)c4ccc(F)cc4)cc3C(=O)N([C@H](C)CO)C[C@H]2C)cc1	none
CC(C)NC(=O)Nc1ccc2c(c1)C(=O)N([C@H](C)CO)C[C@@H](C)[C@H](CN(C)C(=O)c1ccccc1)OCCCC[C@@H](C)O2	none (no result: INS-1E rescue, T cruzi intra)
C[C@H](CO)N1C[C@H](C)[C@H](CN(C)C(=O)NC2CCCCC2)Oc2ccc(NS(=O)(=O)c3cccs3)cc2CC1=O	none
C[C@H]1CN([C@@H](C)CO)C(=O)Cc2cc(N(C)C)ccc2O[C@@H]1CN(C)Cc1ccc(Oc2ccccc2)cc1	T cruzi intra 66.8
C[C@@H]1CN([C@@H](C)CO)C(=O)Cc2cc(NC(=O)CCC(F)(F)F)ccc2O[C@H]1CN(C)Cc1ccc2c(c1)OCO2	none (no result: INS-1E rescue, T cruzi intra)
Cc1ccc(S(=O)(=O)N(C)C[C@@H]2Oc3c(NC(=O)Nc4ccc(C(F)(F)F)cc4)cccc3C(=O)N([C@H](C)CO)C[C@@H]2C)cc1	T cruzi intra 84.9
C[C@@H]1CCCCO[C@@H](CN(C)C(=O)Nc2ccc(C(F)(F)F)cc2)[C@@H](C)CN([C@H](C)CO)C(=O)c2cc(NC(=O)Nc3ccc(C(F)(F)F)cc3)ccc2O1	T cruzi intra 69 (no result: A1 apoptosis 2)
Cc1noc(C)c1NC(=O)Nc1ccc2c(c1)C(=O)N([C@@H](C)CO)C[C@@H](C)[C@H](CN(C)C(=O)Nc1c(C)noc1C)OCCCC[C@@H](C)O2	none (no result: INS-1E rescue, T cruzi intra)
COc1ccc(NC(=O)Nc2cccc3c2O[C@H](CN(C)Cc2ccc(C(F)(F)F)cc2)[C@@H](C)CN([C@H](C)CO)C3=O)cc1	none (no result: A1 apoptosis 2)
C[C@H]1CCCCO[C@@H](CN(C)C(=O)Nc2ccccc2)[C@@H](C)CN([C@@H](C)CO)C(=O)c2cc(NC(=O)Nc3ccc(C(F)(F)F)cc3)ccc2O1	none (no result: INS-1E rescue, T cruzi intra)
COc1ccc(CN(C)C[C@H]2Oc3ccc(NC(=O)Nc4ccc(C(F)(F)F)cc4)cc3CC(=O)N([C@@H](C)CO)C[C@@H]2C)cc1	none
C[C@@H]1CCCCO[C@H](CN(C)Cc2ccc(C(F)(F)F)cc2)[C@@H](C)CN([C@H](C)CO)C(=O)c2cc(NC(=O)Nc3cccc4ccccc34)ccc2O1	T cruzi intra 74 (no result: A1 apoptosis 2)
C[C@H]1CN([C@@H](C)CO)C(=O)c2cc(NC(=O)Cc3cn(C)c4ccccc34)ccc2O[C@@H]1CN(C)Cc1ccccc1	none (no result: A1 apoptosis 2, INS-1E rescue)
C[C@H]1CCCCO[C@@H](CN(C)C(=O)Nc2ccc(C(F)(F)F)cc2)[C@@H](C)CN([C@@H](C)CO)C(=O)c2cc(NC(=O)Nc3ccc(F)cc3)ccc2O1	none (no result: INS-1E rescue, T cruzi intra)
COc1ccc(S(=O)(=O)Nc2ccc3c(c2)C(=O)N([C@H](C)CO)C[C@H](C)[C@H](CN(C)Cc2ccc(C(=O)Nc4ccccc4N)cc2)OCCCC[C@@H](C)O3)cc1	none
C[C@@H]1CCCCO[C@@H](CN(C)C(=O)CCC(F)(F)F)[C@@H](C)CN([C@@H](C)CO)C(=O)c2cc(NS(=O)(=O)c3ccccc3)ccc2O1	none (no result: INS-1E rescue, T cruzi intra)
C[C@@H]1CN([C@@H](C)CO)C(=O)c2cccc(NC(=O)c3ccncc3)c2O[C@H]1CN(C)C(=O)Nc1cccc2ccccc12	none
C[C@@H]1CN([C@H](C)CO)C(=O)c2cccc(NC(=O)NC3CCCCC3)c2O[C@@H]1CN(C)Cc1ccc(C(F)(F)F)cc1	none (no result: A1 apoptosis 2)
Cc1ccccc1/C=N/NC(=O)CCCCCCC(=O)Nc1ccccc1O	none
Cc1noc(C)c1S(=O)(=O)N(C)C[C@H]1OCCCC[C@H](C)Oc2ccc(NC(=O)Nc3ccc(C(F)(F)F)cc3)cc2C(=O)N([C@@H](C)CO)C[C@@H]1C	none (no result: INS-1E rescue, T cruzi intra)
C[C@H](CO)N1C[C@H](C)[C@H](CN(C)Cc2ccncc2)Oc2ccc(NC(=O)Nc3ccc4c(c3)OCO4)cc2C1=O	none (no result: INS-1E rescue, T cruzi intra)
C[C@@H]1CCCCO[C@H](CN(C)C(=O)Nc2ccc(C(F)(F)F)cc2)[C@H](C)CN([C@H](C)CO)C(=O)c2cc(NC(=O)Nc3ccc(F)cc3)ccc2O1	none (no result: INS-1E rescue, T cruzi intra)
C[C@@H]1CN([C@H](C)CO)C(=O)Cc2cc(NC(=O)Nc3ccc(F)cc3)ccc2O[C@H]1CN(C)Cc1ccc(C(F)(F)F)cc1	T cruzi intra 73 (no result: A1 apoptosis 2)
C[C@@H]1CN([C@H](C)CO)C(=O)c2cc(NC(=O)Nc3ccccc3)ccc2O[C@@H]1CN(C)Cc1ccc(C(=O)O)cc1	none (no result: A1 apoptosis 2)
C[C@H](CO)N1C[C@H](C)[C@@H](CN(C)S(=O)(=O)c2ccccc2)Oc2c(NC(=O)Nc3ccccc3)cccc2C1=O	T cruzi intra 60.9
COC(=O)CCCCCCC(=O)N/N=C/c1ccccc1	none (no result: INS-1E rescue, T cruzi intra)
C[C@H]1CN([C@@H](C)CO)C(=O)c2cccc(NC(=O)NC3CCCCC3)c2O[C@H]1CN(C)Cc1ccc(Oc2ccccc2)cc1	none
Cc1noc(C)c1NC(=O)Nc1ccc2c(c1)CC(=O)N([C@H](C)CO)C[C@@H](C)[C@H](CN(C)C)O2	none
C[C@@H]1CCCCO[C@H](CN(C)Cc2ccc(C(F)(F)F)cc2)[C@@H](C)CN([C@H](C)CO)C(=O)c2cc(NC(=O)NC3CCCCC3)ccc2O1	none (no result: A1 apoptosis 2)
C[C@H](CO)N1C[C@H](C)[C@H](CN(C)Cc2ccc(C(F)(F)F)cc2)Oc2ccc(NC(=O)Cc3ccccc3)cc2C1=O	T cruzi intra 64.1 (no result: A1 apoptosis 2, INS-1E rescue)
C[C@@H]1CN([C@@H](C)CO)C(=O)c2cccc(NC(=O)Nc3ccc(C(F)(F)F)cc3)c2O[C@@H]1CN(C)Cc1ccc(-c2ccccc2)cc1	T cruzi intra 64.9 (no result: A1 apoptosis 2)
C[C@H]1CN([C@@H](C)CO)C(=O)c2cc(NS(=O)(=O)c3cccs3)ccc2O[C@@H]1CN(C)Cc1ccc(Cl)c(Cl)c1	T cruzi intra 57 (no result: A1 apoptosis 2)
C[C@@H]1CCCCO[C@@H](CN(C)C(=O)c2ccccc2)[C@@H](C)CN([C@H](C)CO)C(=O)c2cc(NC(=O)Nc3ccc(C(F)(F)F)cc3)ccc2O1	T cruzi intra 68
Cc1ccc(S(=O)(=O)N(C)C[C@@H]2Oc3ccc(NS(=O)(=O)c4c(C)noc4C)cc3CC(=O)N([C@H](C)CO)C[C@@H]2C)cc1	none (no result: A1 apoptosis 2)
C[C@@H]1CN([C@H](C)CO)C(=O)Cc2cc(NC(=O)Nc3ccc(F)cc3)ccc2O[C@@H]1CN(C)Cc1ccc(Cl)c(Cl)c1	T cruzi intra 68.1

Screening results (PubChem BioAssay)
